Most compounds without a hit are left out; they make up all but 2.3% or so of the library.
TRPC4 agonist: activators of mouse TRPC4 channel; Q9QUQ5; HEK293 TRPC4beta/mu-opioid, Fluo4 calcium fluorescence; hits give high values; B-score at 10 µM; 310,000 compounds, 0.49% hits; AID 2237;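 active = B-score above 5 SD of library B-scores, and initial fluorescence ratio not above library mean plus 5 SD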;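 also: positive B-score marks a calcium rise read as TRPC4 activation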
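Test system: HEK293 cells stably co-expressing mouse TRPC4beta and mu-opioid receptor | Schedule: Fluo4 dye loading 45 min at room temperature, 110 s recording | Measured by: Kinetic Fluo4 calcium fluorescence, 5 s baseline at 1 Hz | Evaluation: B score of integrated ratio | Controls: Buffer (low) and maximal DAMGO (high)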
TRPC4 block: inhibitors of mouse TRPC4 channel; 300,000 compounds, 0.39% hits; HEK293 TRPC4beta/mu-opioid, DAMGO-evoked Fluo4 calcium flux; hits give low values; B-score at 10 µM; Q9QUQ5;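 active = B-score over 3 SD under the library average, no early fluorescence shift, positive overall ratio signal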
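Assay system: HEK293 cells with stable TRPC4beta plus mu-opioid receptor expression; Probe or stimulus: DAMGO in two steps, submaximal then maximal; Dosing: single-point compound dosing; Measured by: Fluo4 calcium-dye fluorescence, kinetic read; Read-out basis: B score from integrated Fluo4 fluorescence ratio.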
TRPC6 activator: activators of mouse TRPC6 channel; Q61143; HEK293-TRPC6 membrane potential dye fluorescence; hits give high values; B-score at 10 µM; 310,000 compounds, 0.13% hits;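 active = B-score of the integrated fluorescence ratio above library mean plus 3 SD, and starting fluorescence ratio within library mean plus 5 SD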;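 also: higher score means more depolarization so channel activation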
TRPC6 inh: inhibitors of mouse TRPC6 channel; B-score at 10 µM; 310,000 compounds, 1.1% hits; AID 2553; HEK293-TRPC6, membrane potential dye, ACh-evoked depolarization; hits give low values;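 active = B-score under library mean minus 3 SD, initial fluorescence not abnormally high, positive integrated signal ratio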;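 also: B-score derived from integrated fluorescence ratio over the kinetic read; more negative B-score means stronger inhibition of depolarization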
TRPC4 PAM: allosterically enhances the mouse TRPC4 cation channel. B-score at 10 µM. HEK293 TRPC4beta/mu-opioid, DAMGO EC20, Fluo-4 Ca2+ flux; hits give high values. AID 2227. Q9QUQ5. 310,000 compounds, 0.42% hits;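 active = B-score of calcium response area above 5 SD of library B-scores, with initial fluorescence ratio within 5 SD of library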;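 also: B-score of integrated fluorescence ratio over time as area under calcium response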
TRPC4 sel inh 2: mouse TRPC4 off-target activity of TRPC6 inhibitors, second screen. 920 compounds, 42% hits. inhibition, % at 10 µM. shares compounds with TRPC6 inh. AID 2776. HEK293 TRPC4/MOR, membrane potential dye fluorescence; channel activated by saturating DAMGO dose;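 active = compounds whose fluorescence signal differed from control wells by over 3 SD, either direction, in both duplicate plates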
TRPC4 spec: selectivity of TRPC6 inhibitors: effect on mouse TRPC4; activity change, negative = inhibition, % at 10 µM; 920 compounds, 61% hits; shares compounds with TRPC6 inh; AID 2777; HEK293 TRPC4/mu-opioid, membrane potential fluorescence;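 active = rise or fall in signal beyond 3 SD of buffer-only wells in both replicate plates, either sign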;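 also: integrated kinetic ratio of fluorescence range over baseline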
HEK293 MPD ctr 2-1: second check of TRPC6 inhibitor effects in parental HEK293 cells; shares compounds with TRPC6 inh; parental HEK293 membrane potential dye fluorescence; maximal acetylcholine challenge after compound addition; signal change vs control, % at 10 µM; 920 compounds, 31% hits;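 active = membrane potential signal moving either way by over 3 SD of the maximum-effect control, in both duplicate plates, meaning non-specific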
HEK293 MPD ctr-1: counter-screen for TRPC6 inhibitors: effect in parental HEK293 cells; 920 compounds, 60% hits; AID 2780; parental HEK293 membrane potential dye fluorescence; membrane potential signal change, % at 10 µM; shares compounds with TRPC6 inh;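 active = membrane potential signal shifting up or down by more than 3 SD of buffer-only wells, on both duplicate plates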
HEK293 MPD ctr-2: parental HEK293 nonspecific activity of TRPC6 modulators; shares compounds with TRPC6 inh; membrane potential dye fluorescence; membrane potential signal change, % at 10 µM; 2,400 compounds, 51% hits;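 active = membrane potential signal moves up or down beyond 5 SD from buffer-only wells, on both duplicate plates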
HEK293 MPD ctr 2-2: second counter-screen for TRPC6 modulators: effect in parental HEK293 cells; 2,400 compounds, 14% hits; membrane potential dye fluorescence; after compound, maximal acetylcholine stimulation; AID 488926; inhibition, % at 10 µM; shares compounds with TRPC6 inh;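 active = membrane potential signal drops by more than 5 SD from the mean control signal, in both duplicate plates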;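 also: plate controls were acetylcholine ECmax control wells for no effect and buffer only wells for full effect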
TRPC4/MOR mod: mouse TRPC4 off-target activity of TRPC6 modulators | AID 488927 | 2,400 compounds, 69% hits | percent change from control (negative = decrease, positive = increase), % at 10 µM | shares compounds with TRPC6 inh | HEK293 TRPC4/mu-opioid, membrane potential fluorescence;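 active = membrane potential signal moved up or down beyond 5 SD of buffer control wells, in both duplicate plates, actives on both sides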;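 also: plate controls were assay buffer wells for no effect and DAMGO maximal-effect wells for full effect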
TRPC4 ctr inh 2: mouse TRPC4 off-target activity of TRPC6 modulators, second screen; 2,400 compounds, 55% hits; AID 488928; inhibition, % at 10 µM; shares compounds with TRPC6 inh; HEK293 TRPC4/mu-opioid, membrane potential dye fluorescence; stimulated with maximal-effect DAMGO;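 active = drop in membrane potential signal beyond 5 SD of the control wells in both duplicate plates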;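 also: TRPC4 counter screen for TRPC6 hits run under conditions tuned for TRPC6 not TRPC4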
TRPC6 inh conf: confirmation of mouse TRPC6 inhibitors. 3,300 compounds, 43% hits. inhibition, % at 10 µM. shares compounds with TRPC6 inh. AID 488960. HEK293-TRPC6, membrane potential dye, ACh-evoked depolarization;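 active = fluorescence ratio falls more than 5 SD below the full-stimulation control mean, in both duplicate runs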;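 also: integrated fluorescence ratio of peak minus minimum over baseline after agonist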
TRPC6 act conf: confirmation of mouse TRPC6 activators. 2,800 compounds, 11% hits. AID 488961. HEK293-TRPC6 membrane potential dye fluorescence, FDSS. activation, % at 10 µM. shares compounds with TRPC6 inh;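 active = ratio signal rise beyond 5 SD above unstimulated control wells' mean, seen in both duplicate runs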;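 also: plate controls were buffer EC0 wells for no effect and acetylcholine ECmax response for full effect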
* = called active by the depositor.

`Cn1cc(CN(CCCN2CCOCC2)C(=S)Nc2cccc(Cl)c2)c2ccccc21` gave TRPC4 agonist inactive, TRPC4 block inactive, TRPC6 activator inactive, TRPC6 inh -6.78*, TRPC4 PAM inactive, TRPC4 sel inh 2 inactive, TRPC4 spec inactive, HEK293 MPD ctr 2-1 258.5%*, HEK293 MPD ctr-1 inactive, TRPC6 inh conf inactive and TRPC6 act conf inactive.
For COc1ccc(Br)cc1S(=O)(=O)Nc1ncccc1C the results were TRPC4 agonist inactive, TRPC4 block inactive, TRPC6 activator inactive, TRPC6 inh inactive and TRPC4 PAM inactive.
For O=C(CN1CCN(Cc2ccccc2)CC1)Nc1cccc(S(=O)(=O)N2CCCCCC2)c1 the results were TRPC4 agonist inactive, TRPC4 block inactive, TRPC6 activator inactive, TRPC6 inh inactive and TRPC4 PAM inactive.
Screening O=C(O)CN1C(=O)C2C3C=CC(C3)C2C1=O (stereo unspecified) returned TRPC4 agonist inactive, TRPC4 block inactive, TRPC6 activator inactive, TRPC6 inh inactive and TRPC4 PAM inactive.
Screening Nc1cc(C(F)(F)F)ccc1-n1cccc1 returned TRPC4 agonist inactive, TRPC4 block inactive, TRPC6 activator inactive, TRPC6 inh inactive and TRPC4 PAM inactive.
For Nc1[nH]n2c(=O)cc(-c3ccccc3)nc2c1N=Nc1ccccc1 the results were TRPC4 agonist inactive, TRPC4 block inactive, TRPC6 activator inactive, TRPC6 inh -7.98*, TRPC4 PAM inactive, TRPC4 sel inh 2 50.0%*, TRPC4 spec -19.7%*, HEK293 MPD ctr 2-1 inactive, HEK293 MPD ctr-1 -315.5%*, TRPC6 inh conf 77.0%* and TRPC6 act conf inactive.
For C=CCN(c1ccccc1)S(=O)(=O)c1cccc(C(=O)NC2CCN(Cc3ccccc3)CC2)c1 the results were TRPC4 agonist inactive, TRPC4 block inactive, TRPC6 activator inactive, TRPC6 inh -6.57*, TRPC4 PAM inactive, HEK293 MPD ctr-2 inactive, HEK293 MPD ctr 2-2 inactive, TRPC4/MOR mod inactive, TRPC4 ctr inh 2 57.0%*, TRPC6 inh conf inactive and TRPC6 act conf inactive.
CCCn1c(Cc2ccccc2)n[nH]c1=S was read as TRPC4 agonist inactive, TRPC4 block inactive, TRPC6 activator inactive, TRPC6 inh inactive and TRPC4 PAM inactive.
CCOC(=O)/C(=N\Nc1ccccc1[N+](=O)[O-])c1csc(N)n1 was read as TRPC4 agonist inactive, TRPC4 block inactive, TRPC6 activator inactive, TRPC6 inh -5.18*, TRPC4 PAM inactive, HEK293 MPD ctr-2 inactive, HEK293 MPD ctr 2-2 inactive, TRPC4/MOR mod -18.5%*, TRPC4 ctr inh 2 inactive, TRPC6 inh conf inactive and TRPC6 act conf inactive.
For O=C1C(Cl)=C(N2CCN(Cc3ccccc3)CC2)C(=O)N1Cc1ccccc1 the results were TRPC4 agonist inactive, TRPC4 block inactive, TRPC6 activator inactive, TRPC6 inh inactive and TRPC4 PAM inactive.
For Cc1ccc(NC(=O)CC(C)CC(=O)NCc2ccccc2)cc1Cl (stereo unspecified) the results were TRPC4 agonist inactive, TRPC4 block inactive, TRPC6 activator inactive, TRPC6 inh inactive and TRPC4 PAM inactive.
`Clc1ccccc1Cc1noc(CN2CCCCC2c2ccccn2)n1` (stereo unspecified) gave TRPC4 agonist inactive, TRPC4 block inactive, TRPC6 activator inactive, TRPC6 inh inactive and TRPC4 PAM inactive.
CN(C)CCC(O)(c1ccccc1)c1ccccc1 was read as TRPC4 agonist inactive, TRPC4 block inactive, TRPC6 activator inactive, TRPC6 inh inactive and TRPC4 PAM inactive.
For Cc1ccc2nc(NCCCN3CCOCC3)c(C=NCCCN3CCOCC3)c(=O)n2c1 the results were TRPC4 agonist inactive, TRPC4 block inactive, TRPC6 activator inactive, TRPC6 inh -8.91*, TRPC4 PAM inactive, HEK293 MPD ctr-2 -350.5%*, HEK293 MPD ctr 2-2 79.5%*, TRPC4/MOR mod -66.5%*, TRPC4 ctr inh 2 53.0%*, TRPC6 inh conf 63.5%* and TRPC6 act conf inactive.
Screening CCCCN(C)CCCNC(=O)c1cn(C)c2ccc(S(=O)(=O)N(C)C3CCCCC3)cc2c1=O returned TRPC4 agonist inactive, TRPC4 block inactive, TRPC6 activator inactive, TRPC6 inh inactive and TRPC4 PAM inactive.
`Cn1c(=Nc2ccc(N3CCOCC3)cc2)ccc2ccccc21` gave TRPC4 agonist inactive, TRPC4 block inactive, TRPC6 activator inactive, TRPC6 inh -5.97*, TRPC4 PAM inactive, HEK293 MPD ctr-2 -76.0%*, HEK293 MPD ctr 2-2 inactive, TRPC4/MOR mod -16.0%*, TRPC4 ctr inh 2 inactive, TRPC6 inh conf 41.0%* and TRPC6 act conf inactive.
